Data: ChEMBL document CHEMBL1123810, “Synthesis and cardiotonic activity of a series of substituted 4-alkyl-2(1H)-quinazolinones” (J Med Chem, 1987)

Experiments:
[1] = biological target: Phosphodiesterase 3 (Canis familiaris); experiment: Inhibitory activity against canine cardiac fraction III cyclic AMP phosphodiesterase (PDE III)
[2] = tested on: Canis familiaris; experiment: Effect on arterial blood pressure (MAP) in anesthetized open-chest dogs at 8.75 mg/kg intravenous dose; type: functional, Canis lupus familiaris
Summary of the method: (§1)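 Pentobarbital-anesthetized (45 mg/kg i.p.), ventilated mongrel dogs, open chest. MAP came from a femoral artery cannula, HR from a cardiotachometer triggered by the pressure pulse, and CF from a right-ventricle strain gauge. Compound in 10% DMF/saline or as the HCl salt in saline was infused iv in 3–4 stepwise rising doses, each over 5 min. Responses are % change from predrug control at the maximum dose given.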

[3] = tested on: Canis familiaris; experiment: Effect on heart rate (HR) in anesthetized open-chest dogs at 8.75 mg/kg intravenous dose; type: functional, Canis lupus familiaris
Summary of the method: as §1

[4] = tested on: Canis familiaris; experiment: Effect on myocardial contractile force (CF) in anesthetized open-chest dogs at 8.75 mg/kg intravenous dose; type: functional, Canis lupus familiaris, Myocardium
Summary of the method: as §1

[5] = tested on: Canis familiaris; experiment: Effect that produces a 50% increase in myocardial contractile force (CF) above control in anesthetized open-chest dogs at 8.75 mg/kg intravenous dose; type: functional; conditions: Canis lupus familiaris, Myocardium
Summary of the method: (§2)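 Anesthetized (pentobarbital 45 mg/kg i.p.), artificially respired mongrel dogs with right thoracotomy. Contractile force was read by a strain gauge on the right ventricle. Compound was given in 10% DMF in saline, or as the HCl salt in saline, by femoral vein infusion in 3–4 stepwise increasing doses, each over 5 min. ED50 (mg/kg iv) is the dose giving a 50% CF rise over control, taken from 3–4 point dose–response curves by graphic estimation (n = 1, 2 dogs) or linear regression (n ≥ 3).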

[6] = tested on: Canis familiaris; experiment: Effect on heart rate (HR) in anesthetized open-chest dogs at 1.875 mg/kg intravenous dose; type: functional, Canis lupus familiaris
Summary of the method: as §1

[7] = tested on: Canis familiaris; experiment: 50% increase in myocardial contractile force (CF) above control in anesthetized open-chest dogs at 1.875 mg/kg intravenous dose; type: functional; conditions: Canis lupus familiaris, Myocardium
Summary of the method: as §2

[8] = tested on: Canis familiaris; experiment: Effect on myocardial contractile force (CF) in anesthetized open-chest dogs at 1.875 mg/kg intravenous dose; type: functional, Canis lupus familiaris, Myocardium
Summary of the method: as §1

[9] = tested on: Canis familiaris; experiment: Effect on arterial blood pressure (MAP) in anesthetized open-chest dogs at 1.875 mg/kg intravenous dose; type: functional, Canis lupus familiaris
Summary of the method: as §1

[10] = tested on: Canis familiaris; experiment: 50% increase in myocardial contractile force (CF) above control in anesthetized open-chest dogs at 3.75 mg/kg intravenous dose; type: functional; conditions: Canis lupus familiaris, Myocardium
Summary of the method: as §2

[11] = tested on: Canis familiaris; experiment: Effect on heart rate (HR) in anesthetized open-chest dogs at 3.75 mg/kg intravenous dose; type: functional, Canis lupus familiaris
Summary of the method: as §1

[12] = tested on: Canis familiaris; experiment: Effect on myocardial contractile force (CF) in anesthetized open-chest dogs at 3.75 mg/kg intravenous dose; type: functional, Canis lupus familiaris, Myocardium
Summary of the method: as §1

[13] = tested on: Canis familiaris; experiment: Effect on arterial blood pressure (MAP) in anesthetized open-chest dogs at 3.75 mg/kg intravenous dose; type: functional, Canis lupus familiaris
Summary of the method: as §1

[14] = biological target: Phosphodiesterase 3 (Canis familiaris); experiment: Inhibition of canine cardiac fraction III cAMP phosphodiesterase (PDE 3) at 1.875 mg/kg intravenous dose
[15] = tested on: Canis familiaris; experiment: Effect on heart rate (HR) in anesthetized open-chest dogs at 0.875 mg/kg intravenous dose; type: functional, Canis lupus familiaris
Summary of the method: as §1

[16] = tested on: Canis familiaris; experiment: Effect on myocardial contractile force (CF) in anesthetized open-chest dogs at 0.875 mg/kg intravenous dose; type: functional, Canis lupus familiaris, Myocardium
Summary of the method: as §1

[17] = tested on: Canis familiaris; experiment: 50% increase in myocardial contractile force (CF) above control in anesthetized open-chest dogs at 0.875 mg/kg intravenous dose; type: functional; conditions: Canis lupus familiaris, Myocardium
Summary of the method: as §2

[18] = tested on: Canis familiaris; experiment: Effect on arterial blood pressure (MAP) in anesthetized open-chest dogs at 0.875 mg/kg intravenous dose; type: functional, Canis lupus familiaris
Summary of the method: as §1

[19] = biological target: Phosphodiesterase 3 (Canis familiaris); experiment: Inhibition of canine cardiac fraction III cAMP phosphodiesterase (PDE 3) at 0.875 mg/kg intravenous dose

SMILES	IC50 [1]	Change [2]	Change [3]	Change [4]	ED50 [5]	Change [6]	ED50 [7]	Change [8]	Change [9]	also measured
Br.Cc1nc(O)nc2ccc(O)c(O)c12	18 µM	8%	0%	39%	> 8.75 mg/kg					
Cc1nc(O)nc2ccc3c(c12)OCO3						13%	0.69 mg/kg	71%	-14%	
Cc1nc(O)nc2ccccc12	138 µM	-8%	16%	93%	3.45 mg/kg					
Cc1nc(O)nc2ccc(N3CCCCC3)cc12										ED50 [10]: 1.13 mg/kg; Change [11]: 35%; Change [12]: 116%; Change [13]: -21%
COc1cc2nc(O)nc(C)c2c(OC)c1OC						0%	> 1.87 mg/kg	11%	-9%	
CCc1nc(O)nc2cc(OC)c(OC)cc12		-28%	13%	82%	3.4 mg/kg					
Cc1nc(O)nc2ccc(N(C)C)cc12	38 µM	-23%	23%	90%	1.2 mg/kg					
COc1cc2nc(O)nc(C(F)(F)F)c2cc1OC	100 µM	-15%	0%	23%	> 8.75 mg/kg					
COc1cc2nc(O)nc(Cc3ccccc3)c2cc1OC						3%	> 1.87 mg/kg	33%	30%	IC50 [14]: 13 µM
Cc1nc(O)nc2cc3c(cc12)OCO3		1%	10%	66%	5.65 mg/kg					
Cc1nc(O)nc2cc(Cl)c(Cl)cc12		1%	2%	10%	> 8.75 mg/kg					
COc1ccc2nc(O)nc(C)c2c1										ED50 [10]: 1.32 mg/kg; Change [11]: 18%; Change [12]: 111%; Change [13]: -10%
Cc1nc(O)nc2ccc(Cl)cc12		-21%	33%	85%	1.8 mg/kg					
COc1ccc2nc(O)ncc2c1OC						10%	1.64 mg/kg	101%	-9%	
CCc1nc(O)nc2ccc(OC)c(OC)c12						20%	0.51 mg/kg	112%	9%	IC50 [14]: 18 µM
COc1cc(OC)c2nc(O)nc(C)c2c1	190 µM	-6%	13%	60%	7.45 mg/kg					
COc1cc(OC)c2c(C)nc(O)nc2c1	25 µM	-40%	25%	97%	2.08 mg/kg					
COc1cc2nc(O)nc(C(C)C)c2cc1OC	43 µM	-27%	21%	112%	1.39 mg/kg					
COc1ccc(OC)c2c(C)nc(O)nc12	129 µM	-6%	13%	54%						
COc1cc2nc(O)nc(C3CCCC3)c2cc1OC	22 µM	-19%	11%	71%	> 8.75 mg/kg					
COc1cc2nc(O)nc(C)c2cc1OC	100 µM	-35%	19%	90%	2.42 mg/kg					
COc1cc2nc(O)nc(-c3ccccc3)c2cc1OC	14 µM	-25%	7%	106%	4.1 mg/kg					
COc1cc2c(C)nc(O)nc2c(OC)c1OC						3%	> 1.87 mg/kg	10%	-4%	
COc1ccc2c(c(C)nc(=O)n2C)c1OC						5%	> 1.87 mg/kg	31%	6%	
Cc1nc(O)nc2ccc(N3CCOCC3)cc12										Change [15]: 13%; Change [16]: 59%; ED50 [17]: 0.7 mg/kg; Change [18]: -10%
Cc1nc(O)nc2ccc(N3CCN(C)CC3)cc12						6%	> 1.87 mg/kg	10%	0%	IC50 [14]: 300 µM
COc1ccc2[nH]c(=O)nc(C)c2c1OC [BEMARINONE]										Change [15]: 20%; Change [16]: 114%; IC50 [19]: 17 µM; ED50 [17]: 0.23 mg/kg; Change [18]: -16%
Nc1cc(-c2ccncc2)c[nH]c1=O [INAMRINONE]						12%	0.38 mg/kg	134%	-10%	
